The target in experiment [1] is cGMP-dependent 3',5'-cyclic phosphodiesterase (Homo sapiens, UniProt O00408). In words: Inhibition of cGMP activated human recombinant PDE2A using [3H]cAMP as substrate after 30 mins by scintillation proximity assay. Summed up:
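PDE2A (NM002599) activated with 1 µM cGMP; substrate 0.5 µM [3H]cAMP; scintillation proximity read-out at varied inhibitor concentrations with fixed enzyme amount; IC50 from two-parameter Hill model.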
A general note: In a scintillation proximity assay essentially only radioactivity close to the scintillant gives light.

Experiment [2] concerns the target cAMP and cAMP-inhibited cGMP 3',5'-cyclic phosphodiesterase 10A (Homo sapiens, UniProt Q9Y233). In words: Inhibition of human recombinant PDE10A1 expressed in baculovirus infected insect SF21 cells using [3H]cAMP as substrate after 30 mins by scintillation proximity assay. Summed up:
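Cytosolic PDE10A1 from Sf21 lysate (sonication in Tris-HCl/EDTA/sucrose pH 7.4, 48000 g supernatant, stored -70°C). Assay in 50 mM Tris-HCl/5 mM MgCl2 with 0.1 µM [3H]cAMP, started by substrate, 37°C for 30 min; stopped with Ysi-SPA beads, settled 1 h, scintillation counting. Enzyme amount optimized per preparation; no-enzyme blank for non-specific activity; IC50 by two-parameter Hill model.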

For the next experiment, the species on record is Homo sapiens. In words: Selectivity factor, ratio of IC50 for human recombinant PDE2A to IC50 for human recombinant PDE10A1.
In experiment [3] the target is Dual specificity calcium/calmodulin-dependent 3',5'-cyclic nucleotide phosphodiesterase 1B (Homo sapiens, UniProt Q01064). Put plainly: Inhibition of human PDE1B using [3H]cAMP as substrate after 30 mins by scintillation proximity assay.
Experiment [4] concerns the target cGMP-inhibited 3',5'-cyclic phosphodiesterase 3A (Homo sapiens, UniProt Q14432). Put plainly: Inhibition of human PDE3A using [3H]cAMP as substrate after 30 mins by scintillation proximity assay.
Experiment [5] addresses 3',5'-cyclic-AMP phosphodiesterase 4A (Homo sapiens, UniProt P27815). In words: Inhibition of human PDE4A using [3H]cAMP as substrate after 30 mins by scintillation proximity assay.
Experiment [6] has as its target cGMP-specific 3',5'-cyclic phosphodiesterase (Homo sapiens, UniProt O76074). In words: Inhibition of human PDE5A using [3H]cAMP as substrate after 30 mins by scintillation proximity assay.
Experiment [7] in a line: Inhibition of bovine PDE6 using [3H]cAMP as substrate after 30 mins by scintillation proximity assay. Details: species or system Bos taurus.
For experiment [8], the target named is 3',5'-cyclic-AMP phosphodiesterase 7B (Homo sapiens, UniProt Q9NP56). In words: Inhibition of human PDE7B using [3H]cAMP as substrate after 30 mins by scintillation proximity assay.
For experiment [9], the target named is High affinity cAMP-specific and IBMX-insensitive 3',5'-cyclic phosphodiesterase 8A (Homo sapiens, UniProt O60658). Put plainly: Inhibition of human PDE8A using [3H]cAMP as substrate after 30 mins by scintillation proximity assay.
Experiment [10] concerns the target High affinity cGMP-specific 3',5'-cyclic phosphodiesterase 9A (Homo sapiens, UniProt O76083). In words: Inhibition of human PDE9A using [3H]cAMP as substrate after 30 mins by scintillation proximity assay.
Experiment [11] has as its target Dual 3',5'-cyclic-AMP and -GMP phosphodiesterase 11A (Homo sapiens, UniProt Q9HCR9). In words: Inhibition of human PDE11A using [3H]cAMP as substrate after 30 mins by scintillation proximity assay.

The source of these data is ChEMBL document CHEMBL3739392, “Development of highly potent phosphodiesterase 10A (PDE10A) inhibitors: Synthesis and in vitro evaluation of 1,8-dipyridinyl- and 1-pyridinyl-substituted imidazo[1,5-a]quinoxalines” (Eur J Med Chem, 2016).

3',5'-cyclic-AMP phosphodiesterase 4A, sequence (P27815 whole entry): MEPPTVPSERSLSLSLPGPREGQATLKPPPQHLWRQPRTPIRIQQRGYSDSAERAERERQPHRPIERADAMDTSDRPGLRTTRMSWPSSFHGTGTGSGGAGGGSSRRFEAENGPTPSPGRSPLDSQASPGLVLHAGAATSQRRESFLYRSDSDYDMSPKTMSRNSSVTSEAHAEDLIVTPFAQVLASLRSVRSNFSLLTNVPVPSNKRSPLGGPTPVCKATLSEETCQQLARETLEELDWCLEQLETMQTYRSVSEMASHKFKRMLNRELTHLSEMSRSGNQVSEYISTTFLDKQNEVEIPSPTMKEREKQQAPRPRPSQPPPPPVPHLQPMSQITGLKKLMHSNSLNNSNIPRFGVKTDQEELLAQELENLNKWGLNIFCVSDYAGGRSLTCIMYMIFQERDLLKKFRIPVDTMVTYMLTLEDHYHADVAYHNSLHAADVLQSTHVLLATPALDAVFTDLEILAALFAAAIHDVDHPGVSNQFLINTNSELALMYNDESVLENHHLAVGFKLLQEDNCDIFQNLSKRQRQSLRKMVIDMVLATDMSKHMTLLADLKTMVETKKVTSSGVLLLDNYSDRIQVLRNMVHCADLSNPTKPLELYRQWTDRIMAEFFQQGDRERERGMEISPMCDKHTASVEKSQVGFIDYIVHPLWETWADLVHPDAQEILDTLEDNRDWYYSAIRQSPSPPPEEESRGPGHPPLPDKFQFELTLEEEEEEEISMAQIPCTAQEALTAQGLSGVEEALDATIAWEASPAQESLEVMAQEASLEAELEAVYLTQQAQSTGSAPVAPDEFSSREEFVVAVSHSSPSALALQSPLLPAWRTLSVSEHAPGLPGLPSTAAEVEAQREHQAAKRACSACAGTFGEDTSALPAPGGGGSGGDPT
cAMP and cAMP-inhibited cGMP 3',5'-cyclic phosphodiesterase 10A, sequence (Q9Y233 whole entry): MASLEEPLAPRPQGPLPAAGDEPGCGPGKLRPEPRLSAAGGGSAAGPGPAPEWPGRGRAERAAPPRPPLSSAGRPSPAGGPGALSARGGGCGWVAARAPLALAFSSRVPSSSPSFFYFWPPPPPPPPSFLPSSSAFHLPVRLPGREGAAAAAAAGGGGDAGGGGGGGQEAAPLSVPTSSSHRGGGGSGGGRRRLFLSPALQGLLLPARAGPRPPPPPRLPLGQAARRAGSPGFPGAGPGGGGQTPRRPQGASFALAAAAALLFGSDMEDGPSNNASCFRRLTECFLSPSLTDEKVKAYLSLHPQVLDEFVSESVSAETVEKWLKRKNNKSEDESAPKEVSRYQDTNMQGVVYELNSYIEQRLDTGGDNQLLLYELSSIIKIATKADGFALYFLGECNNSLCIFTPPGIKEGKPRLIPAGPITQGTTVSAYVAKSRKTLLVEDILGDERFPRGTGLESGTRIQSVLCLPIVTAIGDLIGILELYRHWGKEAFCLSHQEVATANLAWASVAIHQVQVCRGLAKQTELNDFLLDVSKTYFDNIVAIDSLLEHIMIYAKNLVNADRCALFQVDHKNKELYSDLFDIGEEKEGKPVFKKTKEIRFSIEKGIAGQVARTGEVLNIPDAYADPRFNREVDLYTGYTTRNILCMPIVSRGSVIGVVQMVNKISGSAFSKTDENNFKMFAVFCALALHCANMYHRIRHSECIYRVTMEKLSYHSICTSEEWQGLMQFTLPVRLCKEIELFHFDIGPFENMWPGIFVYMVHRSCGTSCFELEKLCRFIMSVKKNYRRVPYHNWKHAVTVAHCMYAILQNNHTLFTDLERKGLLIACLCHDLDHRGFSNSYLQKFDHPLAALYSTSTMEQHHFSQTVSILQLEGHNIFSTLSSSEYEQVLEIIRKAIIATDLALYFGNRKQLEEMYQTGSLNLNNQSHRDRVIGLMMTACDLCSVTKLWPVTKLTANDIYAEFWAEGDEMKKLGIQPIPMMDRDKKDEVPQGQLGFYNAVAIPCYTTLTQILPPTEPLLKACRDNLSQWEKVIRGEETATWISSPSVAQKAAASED
cGMP-inhibited 3',5'-cyclic phosphodiesterase 3A, sequence (Q14432 whole entry): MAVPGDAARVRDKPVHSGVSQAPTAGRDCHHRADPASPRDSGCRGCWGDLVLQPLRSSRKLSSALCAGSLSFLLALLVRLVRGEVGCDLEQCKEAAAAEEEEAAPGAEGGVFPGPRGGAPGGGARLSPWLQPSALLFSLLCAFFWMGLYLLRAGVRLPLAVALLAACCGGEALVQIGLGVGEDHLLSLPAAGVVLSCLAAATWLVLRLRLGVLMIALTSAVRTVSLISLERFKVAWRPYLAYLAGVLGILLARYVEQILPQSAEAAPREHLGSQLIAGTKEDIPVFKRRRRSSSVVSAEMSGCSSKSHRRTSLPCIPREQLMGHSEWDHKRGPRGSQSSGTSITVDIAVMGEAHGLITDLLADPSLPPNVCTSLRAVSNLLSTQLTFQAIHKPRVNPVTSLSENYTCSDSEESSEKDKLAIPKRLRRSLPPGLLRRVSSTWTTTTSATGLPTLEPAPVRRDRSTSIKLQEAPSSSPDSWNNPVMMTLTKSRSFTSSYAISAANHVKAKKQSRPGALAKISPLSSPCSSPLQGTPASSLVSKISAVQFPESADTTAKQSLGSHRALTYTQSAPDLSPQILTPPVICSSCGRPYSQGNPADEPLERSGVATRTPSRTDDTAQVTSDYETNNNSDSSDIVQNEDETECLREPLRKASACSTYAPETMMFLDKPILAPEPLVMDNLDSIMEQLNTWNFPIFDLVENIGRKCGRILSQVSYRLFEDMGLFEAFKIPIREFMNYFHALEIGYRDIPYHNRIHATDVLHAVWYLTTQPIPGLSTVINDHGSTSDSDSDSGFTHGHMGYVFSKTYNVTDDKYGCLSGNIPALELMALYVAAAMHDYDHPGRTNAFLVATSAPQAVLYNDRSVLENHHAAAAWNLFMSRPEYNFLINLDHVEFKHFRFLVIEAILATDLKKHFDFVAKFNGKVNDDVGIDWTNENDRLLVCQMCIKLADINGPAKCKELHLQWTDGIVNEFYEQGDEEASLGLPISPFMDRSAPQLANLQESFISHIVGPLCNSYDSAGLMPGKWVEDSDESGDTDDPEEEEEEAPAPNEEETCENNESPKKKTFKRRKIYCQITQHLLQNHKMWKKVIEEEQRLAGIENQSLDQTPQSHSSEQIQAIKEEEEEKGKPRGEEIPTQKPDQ
High affinity cAMP-specific and IBMX-insensitive 3',5'-cyclic phosphodiesterase 8A, sequence (O60658 whole entry): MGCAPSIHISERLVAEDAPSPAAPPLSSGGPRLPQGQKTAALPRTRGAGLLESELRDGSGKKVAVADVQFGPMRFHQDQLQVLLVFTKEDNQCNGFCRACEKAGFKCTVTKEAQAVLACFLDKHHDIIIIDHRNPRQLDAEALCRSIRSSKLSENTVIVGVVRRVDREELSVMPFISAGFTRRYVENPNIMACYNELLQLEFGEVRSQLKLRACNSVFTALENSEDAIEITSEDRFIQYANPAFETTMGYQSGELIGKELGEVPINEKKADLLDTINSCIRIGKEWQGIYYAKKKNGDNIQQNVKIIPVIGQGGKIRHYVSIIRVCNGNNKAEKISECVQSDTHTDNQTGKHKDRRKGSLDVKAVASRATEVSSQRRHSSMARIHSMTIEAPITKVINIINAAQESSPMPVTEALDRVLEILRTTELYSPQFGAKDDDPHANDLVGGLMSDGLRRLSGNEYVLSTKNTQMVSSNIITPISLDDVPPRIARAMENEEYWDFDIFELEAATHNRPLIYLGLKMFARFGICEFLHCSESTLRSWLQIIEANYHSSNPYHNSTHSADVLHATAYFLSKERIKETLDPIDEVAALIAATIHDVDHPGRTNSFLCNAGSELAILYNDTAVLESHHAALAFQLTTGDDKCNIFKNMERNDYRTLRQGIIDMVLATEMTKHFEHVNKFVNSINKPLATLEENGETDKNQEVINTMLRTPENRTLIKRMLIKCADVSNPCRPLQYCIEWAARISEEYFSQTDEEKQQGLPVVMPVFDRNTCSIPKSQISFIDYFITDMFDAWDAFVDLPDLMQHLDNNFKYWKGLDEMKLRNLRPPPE
High affinity cGMP-specific 3',5'-cyclic phosphodiesterase 9A, sequence (O76083 whole entry): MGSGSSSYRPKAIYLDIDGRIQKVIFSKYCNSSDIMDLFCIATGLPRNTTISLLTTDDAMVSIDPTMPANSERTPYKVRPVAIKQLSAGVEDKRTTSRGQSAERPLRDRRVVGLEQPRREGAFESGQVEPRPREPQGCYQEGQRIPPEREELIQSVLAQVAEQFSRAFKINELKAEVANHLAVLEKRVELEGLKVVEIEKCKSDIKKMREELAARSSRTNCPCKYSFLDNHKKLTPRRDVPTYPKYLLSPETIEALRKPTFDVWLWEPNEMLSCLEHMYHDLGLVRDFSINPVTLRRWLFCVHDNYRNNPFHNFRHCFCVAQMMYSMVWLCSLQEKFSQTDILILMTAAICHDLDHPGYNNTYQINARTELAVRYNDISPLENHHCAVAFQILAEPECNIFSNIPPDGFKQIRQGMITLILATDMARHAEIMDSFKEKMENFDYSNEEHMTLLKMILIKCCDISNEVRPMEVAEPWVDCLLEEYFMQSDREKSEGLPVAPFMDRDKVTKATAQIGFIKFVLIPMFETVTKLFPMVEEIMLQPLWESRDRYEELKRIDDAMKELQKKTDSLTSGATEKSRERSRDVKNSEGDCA
3',5'-cyclic-AMP phosphodiesterase 7B, sequence (Q9NP56 whole entry): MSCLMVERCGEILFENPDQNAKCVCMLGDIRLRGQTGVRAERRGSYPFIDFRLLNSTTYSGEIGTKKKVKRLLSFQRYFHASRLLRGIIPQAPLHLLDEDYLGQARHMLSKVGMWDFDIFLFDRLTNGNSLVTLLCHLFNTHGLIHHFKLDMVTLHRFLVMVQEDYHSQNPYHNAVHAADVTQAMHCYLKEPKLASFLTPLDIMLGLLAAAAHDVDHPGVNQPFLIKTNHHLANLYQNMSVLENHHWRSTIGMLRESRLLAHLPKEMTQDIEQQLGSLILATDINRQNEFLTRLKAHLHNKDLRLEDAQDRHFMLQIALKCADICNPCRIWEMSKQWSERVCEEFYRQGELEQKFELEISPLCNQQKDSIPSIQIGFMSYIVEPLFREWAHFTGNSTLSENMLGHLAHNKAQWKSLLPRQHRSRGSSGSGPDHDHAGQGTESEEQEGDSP

The IC50 is the concentration that gives 50% inhibition. In the case of `COc1cc(-c2ccncc2)cc2c1nc(C)c1c(C)nc(-c3ccc(F)nc3)n12`, the IC50 in [1] is 162 nM; in [2] it was 0.99 nM; in experiment [3] it was over 1000 nM; in [4] it was over 1000 nM; in [5], over 1000 nM; in experiment [6] it was 195 nM. The 50% inhibitory concentration (IC50) was 585 nM in experiment [7]; under 1000 nM in [8]; over 1000 nM in experiment [9]; over 1000 nM in [10]; 413 nM in [11]. Further, the Ratio IC50 in the experiment filed under Homo sapiens came out at 164.

Turning to `COc1cc(-c2cccnc2)cc2c1nc(C)c1c(C)nc(-c3cccnc3F)n12`, the IC50 is 3.49 nM in [1]; 0.037 nM in experiment [2]; over 1000 nM in [3]; over 1000 nM in experiment [4]; under 1000 nM in experiment [5]; 91.6 nM in experiment [6]. Further, the half-maximal inhibitory concentration (IC50) in [7] is 177 nM; in experiment [8], over 1000 nM; in experiment [9], over 1000 nM; in [10] it was over 1000 nM; in [11], 457 nM. For the same compound, the Ratio IC50 in the experiment listed under Homo sapiens amounted to 94.

For `COc1cc(C#N)cc2c1nc(C)c1c(C)nc(-c3cccnc3F)n12`, the IC50 in [1] amounted to 98.6 nM; in [2] it was 1.69 nM. Further, in the experiment filed under Homo sapiens, the Ratio IC50 was 58.

As for `COc1cc(-c2cccnc2)cc2c1nc(C)c1c(C)nc(-c3cccnc3)n12`, the IC50 was 10.9 nM in [1]; 0.11 nM in experiment [2]; over 1000 nM in experiment [3]; over 1000 nM in experiment [4]; 1000 nM in [5]; 232 nM in experiment [6]. Moreover, the concentration for half-maximal inhibition (IC50) is 425 nM in experiment [7]; over 1000 nM in experiment [8]; over 1000 nM in experiment [9]; over 1000 nM in experiment [10]; 286 nM in experiment [11]. For the same compound, the Ratio IC50 in the experiment listed under Homo sapiens worked out at 99.

With `COc1cc(-c2ccc(F)nc2)cc2c1nc(C)c1c(C)nc(-c3ccc(F)nc3)n12`, the half-maximal inhibitory concentration (IC50) in [1] is 395 nM; in experiment [2], 3.3 nM; in [3], over 1000 nM; in experiment [4], over 1000 nM; in experiment [5] it was over 1000 nM; in experiment [6], over 1000 nM. In addition, the IC50 in experiment [7], in experiment [8], in experiment [9], in [10] and in experiment [11] was over 1000 nM throughout. Also, the Ratio IC50 in the experiment filed under Homo sapiens was 120.

Turning to `COc1cc(-c2ccc(F)nc2)cc2c1nc(C)c1c(C)nc(Br)n12`, the IC50 in experiment [1] was over 1000 nM; in experiment [2], 10.3 nM. In the experiment filed under Homo sapiens, the Ratio IC50 is over 97.

Regarding `COc1cc(C#N)cc2c1nc(C)c1c(C)nc(-c3ccc(F)nc3)n12`, the results for the 50% inhibitory concentration (IC50) in [1] and in experiment [2] were over 1000 nM and 20.4 nM, respectively. Besides, in the experiment listed under Homo sapiens, the Ratio IC50 is over 49.

As for `COc1cc(-c2cccnc2F)cc2c1nc(C)c1c(C)nc(-c3cccnc3F)n12`, the IC50 in [1] came out at 2.06 nM; in experiment [2], 0.048 nM. Further, in the experiment listed under Homo sapiens, the Ratio IC50 is 43.

Regarding `COc1cc(-c2ccc(F)nc2)cc2c1nc(C)c1c(C)ncn12`, the figures for the IC50 in experiment [1] and in experiment [2] were over 1000 nM and 26.3 nM, respectively. The Ratio IC50 in the experiment listed under Homo sapiens was over 38.

As to `COc1cc(Br)cc2c1nc(C)c1c(C)nc(-c3ccc(F)nc3)n12`, the IC50 in experiment [1] is over 1000 nM; in experiment [2], 2.95 nM; in experiment [3], over 1000 nM; in experiment [4], over 1000 nM; in [5], over 1000 nM; in [6], over 1000 nM. Also, the IC50 in experiment [7], in experiment [8], in experiment [9], in [10] and in experiment [11] was over 1000 nM throughout. Also, the Ratio IC50 in the experiment filed under Homo sapiens is over 339.

For the compound `COc1cc(-c2ccc(F)nc2)cc2c1nc(C)c1c(C)nc(-c3cccnc3)n12`, the IC50 in [1] is 29.2 nM; in experiment [2] it was 0.33 nM; in [3], over 1000 nM; in experiment [4], over 1000 nM; in [5], over 1000 nM; in [6] it was 279 nM. Besides, the half-maximal inhibitory concentration (IC50) in [7] is 631 nM; in experiment [8], over 1000 nM; in experiment [9], over 1000 nM; in experiment [10], over 1000 nM; in [11], 286 nM. Also, in the experiment listed under Homo sapiens, the Ratio IC50 is 88.

In the case of `COc1cc(-c2cccnc2)cc2c1nc(C)c1c(C)nc(-c3ccnc(F)c3)n12`, the results for the 50% inhibitory concentration (IC50) in experiment [1] and in experiment [2] were 46.8 nM and 0.46 nM, respectively. The Ratio IC50 in the experiment filed under Homo sapiens came out at 102.

On to `COc1cc(-c2ccc(F)nc2)cc2c1nc(C)c1c(C)nc(-c3ccncc3)n12`, for which the half-inhibitory concentration (IC50) in experiment [1] was 65.7 nM; in experiment [2], 0.41 nM; in experiment [3] it was over 1000 nM; in experiment [4] it was over 1000 nM; in [5] it was 841 nM; in [6] it was 201 nM. Also, the 50% inhibitory concentration (IC50) in [7], in experiment [8], in [9], in experiment [10] and in experiment [11] was over 1000 nM in each case. In addition, in the experiment listed under Homo sapiens, the Ratio IC50 was determined as 160.

Regarding `COc1cc(Br)cc2c1nc(C)c1c(C)nc(-c3cccnc3F)n12`, the half-maximal inhibitory concentration (IC50) in experiment [1] was 23.9 nM; in [2], 0.12 nM; in experiment [3] it was over 1000 nM; in experiment [4], over 1000 nM; in experiment [5], over 1000 nM; in experiment [6], 606 nM. Further, the IC50 in experiment [7] was 432 nM; in experiment [8] it was over 1000 nM; in [9], over 1000 nM; in [10], over 1000 nM; in [11], 494 nM. Moreover, in the experiment listed under Homo sapiens, the Ratio IC50 came out at 199.

`COc1cc(-c2cccnc2)cc2c1nc(C)c1c(C)nc(-c3ccc(F)nc3)n12`: the concentration for half-maximal inhibition (IC50) is 78.6 nM in experiment [1]; 0.87 nM in [2]; over 1000 nM in experiment [3]; over 1000 nM in [4]; over 1000 nM in experiment [5]; 228 nM in experiment [6]. Further, the IC50 is 559 nM in [7]; over 1000 nM in experiment [8]; over 1000 nM in experiment [9]; over 1000 nM in experiment [10]; 395 nM in experiment [11]. For the same compound, in the experiment filed under Homo sapiens, the Ratio IC50 came out at 90.

For the compound `COc1cc2ncnc(N3CC[C@@H](Oc4cnc5ccccc5n4)C3)c2cc1OC`, the IC50 in [2] turned out to be 16 nM.

`COc1cc(Br)cc2c1nc(C)c1c(C)nc(-c3ccnc(F)c3)n12`: the results for the IC50 in experiment [1] and in experiment [2] were over 1000 nM and 3.18 nM, respectively. The Ratio IC50 in the experiment filed under Homo sapiens was over 312.

Take `COc1cc(-c2ccnc(F)c2)cc2c1nc(C)c1c(C)nc(-c3ccnc(F)c3)n12`: the half-inhibitory concentration (IC50) came out at 481 nM in [1] and 1.57 nM in experiment [2]. Moreover, the Ratio IC50 in the experiment filed under Homo sapiens worked out at 306.
